“And” between values parts separate entries of the source, which are not always exact repeats. Equal entries are not always repeated.
Tests used:
[1] = biological target: D(1A) dopamine receptor (Rattus norvegicus, UniProt P18901); test: Binding affinity for dopamine receptor D1, activity is expressed as IC50 values.
[2] = biological target: D(2) dopamine receptor (Rattus norvegicus, UniProt P61169); test: Binding affinity against dopamine receptor D2
[3] = organism: Mus musculus; test: Antagonism of methyl phenidate-induced gnawing behavior in mice; format: functional
Outline: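 Test compound given ip (or sc) 2 h before methyl phenidate (60 mg/kg); mice housed in pairs on corrugated cardboard in gnawing cages, 5–9 pairs per dose.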

[4] = organism: Rattus norvegicus; test: Cataleptogenic effect in rats; format: functional
Outline: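 Rats scored on a vertical wire grid hourly 1–6 h after dosing; catalepsy counted when immobility lasted at least 15 s.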

[5] = biological target: 5-hydroxytryptamine receptor 2A (Rattus norvegicus, UniProt P14842); test: Binding affinity for 5-hydroxytryptamine 2A receptor, activity is expressed as IC50 values.
[6] = organism: Rattus norvegicus; test: In vitro inhibition of [3H]5-HT uptake in rat brain (minus pons, medulla oblongata and cerebellum) homogenates.; format: functional
[7] = organism: Rattus norvegicus; test: In vitro inhibition of [3H]dopamine uptake in rat corpus striatum homogenates.; format: functional
[8] = organism: Rattus norvegicus; test: In vitro inhibition of [3H]NE uptake in rat occipital lobe (plus temporal cortex) homogenates.; format: functional
[9] = Rattus norvegicus, read-out: ED50
[10] = Rattus norvegicus, Corpus striatum

Sequence of D(2) dopamine receptor (P61169 whole entry): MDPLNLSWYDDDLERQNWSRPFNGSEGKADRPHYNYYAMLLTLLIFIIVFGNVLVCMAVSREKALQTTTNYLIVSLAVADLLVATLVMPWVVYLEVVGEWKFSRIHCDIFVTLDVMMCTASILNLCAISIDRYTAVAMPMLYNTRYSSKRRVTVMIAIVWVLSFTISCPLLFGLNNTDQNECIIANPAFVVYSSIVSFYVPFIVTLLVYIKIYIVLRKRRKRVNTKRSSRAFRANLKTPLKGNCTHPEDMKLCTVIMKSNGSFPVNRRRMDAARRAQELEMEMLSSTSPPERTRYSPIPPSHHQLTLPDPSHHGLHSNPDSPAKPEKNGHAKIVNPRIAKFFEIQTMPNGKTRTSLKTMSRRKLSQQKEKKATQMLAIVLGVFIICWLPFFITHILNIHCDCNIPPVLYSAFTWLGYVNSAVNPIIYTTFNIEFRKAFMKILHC
Sequence of D(1A) dopamine receptor (P18901 whole entry): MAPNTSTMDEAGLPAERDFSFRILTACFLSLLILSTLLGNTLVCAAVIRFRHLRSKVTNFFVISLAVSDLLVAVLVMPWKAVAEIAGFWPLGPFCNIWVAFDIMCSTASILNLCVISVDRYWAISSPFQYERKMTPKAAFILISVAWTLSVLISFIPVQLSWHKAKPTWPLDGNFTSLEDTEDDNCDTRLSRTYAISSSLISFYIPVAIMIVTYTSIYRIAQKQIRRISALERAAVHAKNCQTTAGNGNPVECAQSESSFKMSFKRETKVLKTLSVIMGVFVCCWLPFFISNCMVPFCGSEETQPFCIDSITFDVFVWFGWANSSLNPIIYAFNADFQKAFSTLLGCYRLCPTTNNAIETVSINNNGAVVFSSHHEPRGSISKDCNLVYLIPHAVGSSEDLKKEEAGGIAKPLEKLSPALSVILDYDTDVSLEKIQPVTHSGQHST
Sequence of 5-hydroxytryptamine receptor 2A (P14842 whole entry): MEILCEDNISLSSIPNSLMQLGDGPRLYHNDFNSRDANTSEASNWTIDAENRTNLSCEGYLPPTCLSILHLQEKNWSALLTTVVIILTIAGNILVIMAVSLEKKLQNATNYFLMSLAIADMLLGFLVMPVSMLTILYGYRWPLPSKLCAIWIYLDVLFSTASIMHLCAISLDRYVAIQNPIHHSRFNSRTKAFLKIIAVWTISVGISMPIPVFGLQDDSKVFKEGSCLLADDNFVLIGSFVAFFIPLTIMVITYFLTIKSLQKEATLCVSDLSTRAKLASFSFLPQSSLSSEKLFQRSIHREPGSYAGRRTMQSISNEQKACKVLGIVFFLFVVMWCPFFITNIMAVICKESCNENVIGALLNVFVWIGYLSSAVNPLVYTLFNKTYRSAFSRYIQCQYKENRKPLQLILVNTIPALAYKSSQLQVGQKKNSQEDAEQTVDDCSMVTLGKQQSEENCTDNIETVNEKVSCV

IC50 [1] [µM]	IC50 [2] [µM]	SMILES	ED50 ([3]; Mus musculus, read-out: ED50) [µmol/kg]	ED50 [4, 9] [µmol/kg]	also measured
0.066	0.014	CC(C)c1ccc2c(c1)C(N1CCN(CCO)CC1)CC2c1ccc(F)cc1 (centres undefined)			
0.73	2.8	OCCN1CCN(C2CC(c3ccccc3)c3ccccc32)CC1 (centres undefined)			
		CN1CCN(C2CC(c3ccc(F)cc3)c3cccc(Cl)c32)CC1(C)C (centres undefined)	> 41	> 41	
		CC1(C)CN(C2CC(c3ccc(F)cc3)c3ccc(Cl)cc32)CCN1CCO (centres undefined)	0.34	3.7	
		CN1CCN(C2CC(c3ccccc3F)c3ccc(Cl)cc32)CC1(C)C (centres undefined)	34	> 33	
0.038	0.013	Cc1ccc2c(c1)C(N1CCN(C)CC1)CC2c1ccc(F)cc1 (centres undefined)			
0.016	0.061	CN1CCN(C2CC(c3ccccc3)c3ccc(Cl)cc32)CC1 (centres undefined)			
0.016	0.082	OCCN1CCN(C2CC(c3ccc(F)cc3)c3ccc(F)cc32)CC1 (centres undefined)			
		CC1(C)CN(C2CC(c3ccc(F)cc3)c3ccc(C(F)(F)F)cc32)CCN1 (centres undefined)	2.7	> 51	IC50 [5]: 0.0075 µM
		CN1CCN(C2CC(c3ccc(F)cc3)c3ccc(Br)cc32)CC1(C)C (centres undefined)	1.5	9.4	
0.21	0.086	COc1ccc2c(c1)C(N1CCN(CCO)CC1)CC2c1ccc(F)cc1 (centres undefined)			
		CN1CCN(C2CC(c3cccc(F)c3)c3ccc(Cl)cc32)CC1(C)C (centres undefined)	> 33	> 33	
0.0011	0.021	CC1(C)CN(C2CC(c3ccc(F)cc3)c3ccc(Cl)cc32)CCN1CCCO (centres undefined)		< 17	
0.017	0.0081	CN1CCN(C2CC(c3ccc(F)cc3)c3ccc(C(F)(F)F)cc32)CC1 (centres undefined)			
		CCC1(CC)CN(C2CC(c3ccc(F)cc3)c3ccc(Cl)cc32)CCN1C (centres undefined)	> 81	> 20	
0.051	0.023	Cc1ccc2c(c1)C(N1CCN(CCO)CC1)CC2c1ccc(F)cc1 (centres undefined)			
0.013	0.12	CC1CN(C2CC(c3ccc(F)cc3)c3ccc(Cl)cc32)CC(C)N1C (centres undefined)	53	> 36	
		CN1CCN(C2CC(c3ccc(F)cc3)c3c(Cl)cccc32)CC1(C)C (centres undefined)	> 36		
0.034	0.063	CN1CCN(C2CC(c3ccc(Cl)cc3)c3ccc(Cl)cc32)CC1(C)C (centres undefined)	> 69		IC50 [5]: 0.032 µM
0.69	0.042	CS(=O)(=O)c1ccc2c(c1)C(N1CCN(CCO)CC1)CC2c1ccc(F)cc1 (centres undefined)			
		Cc1ccc2c(c1)C(N1CCNC(C)(C)C1)CC2c1ccc(F)cc1 (centres undefined)	33	> 29	
		Cc1ccc2c(c1)C(N1CCN(C)C(C)(C)C1)CC2c1ccc(F)cc1 (centres undefined)	1.4	33	

IC50 [1] [µM]	IC50 [2] [µM]	SMILES	ED50 ([3]; Mus musculus, read-out: ED50) [µmol/kg]	ED50 [4, 9] [µmol/kg]	also measured
		CN1CCN(C2CC(c3ccc(F)cc3)c3ccc(F)cc32)CC1 (centres undefined)			IC50 [6]: 0.61 µM and 3.9 µM
		Fc1ccc(C2CC(N3CCN4CCCCC4C3)c3cc(Cl)ccc32)cc1 (centres undefined)	14	4.1	
0.039	0.013	CSc1ccc2c(c1)C(N1CCN(CCO)CC1)CC2c1ccc(F)cc1 (centres undefined)			
0.019	0.041	CC1CN(C2CC(c3ccc(F)cc3)c3ccc(Cl)cc32)C(C)CN1C (centres undefined)	> 66	> 33	
		CN1CCN(C2CC(c3ccc(F)cc3)c3ccc(C(F)(F)F)cc32)CC1(C)C (centres undefined)	0.99	5.2	
		CN1CCN(C2CC(c3ccc(F)cc3)c3ccc(Cl)cc32)CC12CCC2 (centres undefined)	1	69	
		CC1CN(C2CC(c3ccc(F)cc3)c3ccc(Cl)cc32)CCN1C (centres undefined)	0.27	9.3	
		CN1CCN(C2CC(c3ccc(F)cc3)c3ccc(Cl)cc32)CC12CCCCC2 (centres undefined)	> 80		
		CN1CCN(C2CC(c3ccccc3)c3ccccc32)CC1(C)C (centres undefined)	> 36	> 36	
0.13		OCCN1CCN(C2CC(c3ccc(F)cc3)c3cccc(Cl)c32)CC1 (centres undefined)			
0.052		CC(C)N1CCN(C2CC(c3ccc(F)cc3)c3ccc(Cl)cc32)CC1(C)C (single isomer, unassigned; (+))			IC50 [6]: 2.6 µM; IC50 [7]: 0.02 µM; IC50 [8]: 0.1 µM
0.051		OCCN1CCN(C2CC(c3ccc(F)cc3)c3ccc(Cl)cc32)CC12CCCC2 (single isomer, unassigned; (+))			IC50 ([6]; Rattus norvegicus): 2.4 µM; IC50 [7, 10]: 0.12 µM; IC50 ([8]; Rattus norvegicus): 0.44 µM
0.0066		CN1CCN(C2CC(c3ccc(F)cc3)c3ccc(Cl)cc32)CC12CCCC2 (single isomer, unassigned; (+))			IC50 ([6]; Rattus norvegicus): 1.8 µM; IC50 [7, 10]: 0.15 µM; IC50 ([8]; Rattus norvegicus): 0.69 µM
0.00066		CC(C)N1CCN(C2CC(c3ccc(F)cc3)c3ccc(Cl)cc32)CC1(C)C (single isomer, unassigned; (-))			IC50 ([6]; Rattus norvegicus): 3.5 µM; ED50 [3]: 0.76 µM/kg; IC50 [7]: 1.3 µM; IC50 [8]: 5.6 µM; ED50 [4]: 7.1 µM/kg
0.00082		CC(C)N1CCN(C2CC(c3ccc(F)cc3)c3ccc(Cl)cc32)CC1(C)C (stereo in doubt; 29)		6.9	ED50 [3]: 1.6 µM/kg
0.00085		CN1CCN(C2CC(c3ccc(F)cc3)c3ccc(Cl)cc32)CC12CCCC2 (stereo in doubt; 34)	1.7	42	
0.0019	0.013	OCCN1CCN(C2CC(c3ccc(F)cc3)c3ccc(Cl)cc32)CC12CCCC2 (stereo in doubt; 35)			ED50 [3]: 1.6 µM/kg; ED50 [4]: 14 µM/kg
		CC1(C)CN(C2CC(c3ccsc3)c3ccc(Cl)cc32)CCN1 (stereo in doubt; 54)			ED50 [3]: 6.5 µM/kg; ED50 [4]: >35 µM/kg
0.00096		CN1CCN(C2CC(c3ccc(F)cc3)c3ccc(Cl)cc32)CC12CCCC2 (stereo in doubt; (-)-34)			ED50 [3]: 1.2 µM/kg; ED50 [4]: 31 µM/kg
0.001	0.005	OCCN1CCN(C2CC(c3ccc(F)cc3)c3ccc(Cl)cc32)CC12CCCC2 (stereo in doubt; (-)-35)			ED50 [3]: 0.49 µM/kg; ED50 [4]: 2.7 µM/kg
		CN1CCN(C2=Nc3cc(Cl)ccc3Nc3ccccc32)CC1 [CLOZAPINE]	98	> 120	

SMILES	IC50 [1] [µM]	IC50 [2] [µM]	ED50 ([3]; Mus musculus, read-out: ED50) [µmol/kg]	ED50 [4, 9] [µmol/kg]	also measured
OCCN1CCN(C2CC(c3ccc(F)cc3)c3ccc(C(F)(F)F)cc32)CC1 (centres undefined)	0.023	0.01			
CC1(C)CN(C2CC(c3ccc(F)cc3)c3ccc(Cl)cc32)CCN1 (single isomer, unassigned; (+))	1.1	12			IC50 [6]: > 0.1 µM; IC50 [7]: 0.029 µM; IC50 [5]: 3.6 µM; IC50 [8]: 0.29 µM
CN1CCN(C2CC(c3ccc(F)cc3)c3ccccc32)CC1(C)C (single isomer, unassigned; (+))	0.25	4.9			IC50 ([6]; Rattus norvegicus): 5.2 µM; IC50 [7]: 0.025 µM; IC50 [5]: 0.65 µM; IC50 [8]: 0.076 µM
CN1CCN(C2CC(c3ccc(F)cc3)c3ccc(Cl)cc32)CC1(C)C (stereo in doubt; 28)	0.0013				ED50 [3]: 0.65 µM/kg; IC50 [5]: 0.0021 µM; ED50 [4]: 25 µM/kg
CN1CCN(C2CC(c3ccc(F)cc3)c3ccccc32)CC1(C)C (stereo in doubt; 39)	0.003	0.029	12	> 70	IC50 [5]: 0.0051 µM
CN1CCN(C2CC(c3ccc(F)cc3)c3ccc(Cl)cc32)CC1(C)C (stereo in doubt; (+)-28)	0.62				IC50 [6]: > 1 µM; IC50 [7]: 0.016 µM; IC50 [8]: 0.068 µM
CN1CCN(C2CC(c3ccccc3)c3ccc(Cl)cc32)CC1(C)C (stereo in doubt; (+)-38)	0.015	0.26			IC50 ([6]; Rattus norvegicus): 5.3 µM; IC50 [7]: 0.0075 µM; IC50 [5]: 0.068 µM; IC50 [8]: 0.026 µM
CN1CCN(C2CC(c3ccc(F)cc3)c3ccc(F)cc32)CC1(C)C (stereo in doubt; (+)-40)	0.088	1.5			IC50 [6]: 3.7 µM; IC50 [7]: 0.0071 µM; IC50 [5]: 0.36 µM; IC50 [8]: 0.02 µM
CC1(C)CN(C2CC(c3ccsc3)c3ccc(Cl)cc32)CCN1 (stereo in doubt; (+)-54)	0.44	6.7			IC50 [6]: 2 µM; IC50 [7]: 0.027 µM; IC50 [5]: 1.1 µM; IC50 [8]: 0.073 µM
CN1CCN(C2CC(c3ccc(F)cc3)c3ccc(Cl)cc32)CC1(C)C (stereo in doubt; (-)-28)	0.00068		0.48		IC50 [6]: 7.2 µM; IC50 [7]: 3.2 µM; IC50 [5]: 0.0011 µM; IC50 [8]: 6.5 µM; ED50 [4]: 9.8 µM/kg
